Source: PMC8301581 (Clinical and Translational Science, 2021)
Where a name gives a salt, the structure may show the parent alone.

Tests used:
[1] = In vivo pharmacokinetic studies in mice; settings: for clearance: male, C57BL/6, mouse, plasma, intraperitoneal; for total plasma concentrations: mice, VCR 0.1 mg/kg intraperitoneal and DIP 200 mg/kg p.o.
C57BL/6 J mice = test: Mouse neurotoxicity assessment: mechanical allodynia; format: in vivo
CEM leukemia cells = test: Survival of NSG mice inoculated with human CEM leukemia cells; format: in vivo; settings: once a week, 0.3mg/kg vincristine, p value <0.001
[2] = clinical studies; cited from earlier work
[3] = cited from earlier work
CEM = format: cell-based, human; settings: CEM ALL cell line; α greater than zero = synergy, less than zero = antagonism
Procedure, shortened: (§1)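 Cells were grown in RPMI-1640 with 2 mM glutamine and 10% FBS at 37°C, 5% CO₂, and were STR-authenticated and mycoplasma-negative. Mid-log-phase cells were exposed to serial dilutions of the drugs, alone or combined, then read by a modified MTT assay after 3 days. Interaction α (positive = synergy, negative = antagonism) was estimated by modified response surface modeling relative to additivity.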

NALM6 = format: cell-based, human; settings: NALM6 ALL cell line; α greater than zero = synergy, less than zero = antagonism
Procedure, shortened: as §1

hiPSC‐derived neurons [4] = format: cell-based, human; settings: negative α = antagonism
Procedure, shortened: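 After drug treatment, hiPSC-derived neurons were stained with 5 µg/ml Hoechst 33342 and 10 µg/ml Calcein AM for 10 min at room temperature. Cells were imaged at 10×, with at least 1000 cells per condition in each of five independent experiments. Per-cell values were collected for total neurite outgrowth, number of processes and number of branches. Combination α came from response surface modeling against an additive model.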

hiPSC‐derived neurons [5] = format: cell-based, human; settings: 72 h, negative α = antagonism
Procedure, shortened: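 Human iPSC-derived peripheral neurons (>90% pure; βIII-tubulin, MAP-2, peripherin and vGLUT2 positive; three lots) were kept per the supplier's protocol. Viability was read as ATP by CellTiter-Glo 2.0 at 72 h after drug treatment. Combination responses were fitted by modified response surface modeling. α is the interaction term versus the additive model: positive means synergy, negative means antagonism.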

[6] = test system: phospho‐histone H3 (Ser10); test: Western blot of phospho‐histone H3; format: cell-based, human; settings: CEM, vincristine 2 nM for 24 h with increasing concentrations of DIP
[7] = test system: phospho‐histone H3 (Ser10); test: Western blot of phospho‐histone H3; format: cell-based, human; settings: NALM6, vincristine 2 nM for 24 h with increasing concentrations of DIP
SORORIN [8] = test: Western blot of SORORIN protein level; format: cell-based, human; settings: CEM, G2 synchronized cells, highest concentration of DIP 10 µM
SORORIN [9] = test: Western blot of SORORIN protein level; format: cell-based, human; settings: NALM6, G2 synchronized cells, highest concentration of DIP 10 µM

Row | SMILES | clearance [1] [mL/min/kg] | clearance ([1]; 0.1 mg/kg) [mL/min/kg] | total plasma concentrations [1] | paw withdrawal responses (C57BL/6 J mice; mice receiving VCR alone) | survival of mice, VCR and vehicle versus controls (CEM leukemia cells) | plasma concentrations reported clinically [2] | plasma protein binding [3] | CEM α (drug‐drug interaction between vincristine and second drug) (CEM) | NALM6 α (drug‐drug interaction between vincristine and second drug) (NALM6) | Branches α (drug‐drug interaction between vincristine and second drug) (hiPSC‐derived neurons [4]) | Outgrowth α (drug‐drug interaction between vincristine and second drug) (hiPSC‐derived neurons [4]) | Processes α (drug‐drug interaction between vincristine and second drug) (hiPSC‐derived neurons [4]) | Viability α (drug‐drug interaction between vincristine and second drug) (hiPSC‐derived neurons [5]) | paw withdrawal response, DIP administered with VCR versus VCR alone (C57BL/6 J mice; mice, DIP oral gavage with VCR intraperitoneal, day 1 to day 10) | phospho‐histone H3 (Ser10) levels [6] | phospho‐histone H3 (Ser10) levels [7] | SORORIN protein levels (SORORIN [8]) | SORORIN protein levels (SORORIN [9])
1 | CC[C@]1(O)C[C@H]2CN(CCc3c([nH]c4ccccc34)[C@@](C(=O)OC)(c3cc4c(cc3OC)N(C=O)[C@H]3[C@@](O)(C(=O)OC)[C@H](OC(C)=O)[C@]5(CC)C=CCN6CC[C@]43[C@@H]65)C2)C1 [VCR, Vincristine] | 81.3 | 99.3 | up to 10 ng/ml | significant increase | significantly prolonged survival | up to 31.2 ng/ml | around 75% | – | – | – | – | – | – | – | – | – | – | –
2 | CCOC(=O)c1ccc(C#Cc2ccc3c(c2)C(C)(C)CCS3)nc1 [Tazarotene] | – | – | – | – | – | – | – | 0.945 | 1.42 | −1.16 | −1.63 | −1.59 | −0.72 | – | – | – | – | –
3 | OCCN(CCO)c1nc(N2CCCCC2)c2nc(N(CCO)CCO)nc(N3CCCCC3)c2n1 [Dipyridamole] | – | – | ≤ 5000 ng/mL | – | – | ≤ 6000 ng/mL | – | 11.6 | 4.45 | −3.43 | −1.98 | −1.75 | −3.7 | significantly lowered | dose‐dependent increase | dose‐dependent increase | lowest level of SORORIN protein | lowest level of SORORIN protein
4 | OCCOCCN1CCN(C2=Nc3ccccc3Sc3ccccc32)CC1 [Quetiapine fumarate] | – | – | – | – | – | – | – | 0.787 | 2.33 | −2.29 | −1.67 | −1.25 | −0.007 | – | – | – | – | –
